For data set [1], the target named is Cyclin-dependent kinase 4 (Homo sapiens, UniProt P11802). Nature of the data set: Inhibition of CDK4-mediated retinoblastoma protein phosphorylation by dose-response curve analysis. Summed up:
(§1)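 Kinase assay read as Rb phosphorylation by cyclin D1-CDK4 or cyclin E-CDK2. IC50 is the concentration (μg/mL) giving 50% inhibition of Rb phosphorylation, read from the dose-response curve. Values are means of at least two determinations.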

Data set [2] concerns the target Cyclin-dependent kinase 2 (Homo sapiens, UniProt P24941). Description: Inhibition of CDK2-mediated retinoblastoma protein phosphorylation by dose-response curve analysis. Summed up:
as §1

For the next data set, the system named is WiDr. Description: Antiproliferative activity against human WiDr cells by MTT assay. It counts as functional, cell-based. Summed up: (§2)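 Cell growth inhibition measured from dose-response curves at ten concentrations. IC50 is the concentration giving 50% growth inhibition, read from these curves.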
A general note: Tetrazolium dyes change colour on reduction, which living cells bring about.

Another data set has as its system MDA-MB-468. Nature of the data set: Antiproliferative activity against human MDA-MB-468 cells by MTT assay. It counts as functional, cell-based. The method, boiled down: as §2
Data set [3] has as its system HCT-116. Description: Antitumor activity against human HCT116 cells xenografted in nude mouse assessed as maximum inhibition of […] growth at 200 mg/kg, iv qd for 4 days. It counts as functional. The following applies: HCT-116, 96 h. The method, boiled down:
(§3)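 HCT116 solid tumours in mice. Hydrochloride salt dissolved in 40% Captisol, dosed 200 mg/kg once daily for 4 days (qdx4), i.v. or p.o. Read-outs: maximum inhibition rate of tumour volume, maximum body weight loss, and toxic deaths out of 5 mice.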
A general note: A xenograft is tissue or cells of one species grown in another, often human tumour cells in immunodeficient mice.

For data set [4], the system named is HCT-116. Nature of the data set: Cell cycle arrest in human HCT116 cells assessed as decrease in accumulation at G2/M phase at 500 ng/mL after 16 hrs by FACS analysis. The format is functional, cell-based. The method, boiled down:
(§4)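 HCT116 cells exposed to test compound at various concentrations for 16 hr, then collected. DNA content measured by flow cytometry to assign G1, S and G2/M fractions.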

In the next data set the test system is DLD-1. Nature of the data set: Antiproliferative activity against human DLD1 cells by MTT assay. The format is functional, cell-based. Summed up:
as §2

The test system of data set [5] is HCT-116. Nature of the data set: Cell cycle arrest in human HCT116 cells assessed as decrease in accumulation at S phase at 500 ng/mL after 16 hrs by FACS analysis. The format is functional, cell-based. The method, boiled down:
as §4
Background: A flow cytometer gives signals particle by particle.

Data set [6] concerns HCT-116. Description: Antiproliferative activity against human HCT116 cells by dose-response curve analysis. The format is functional, cell-based. The method, boiled down: as §2
The test system of data set [7] is Mus musculus. Nature of the data set: Toxicity in nude mouse xenografted with human HCT116 cells assessed as maximum body weight loss at 200 mg/kg, iv qd for 4 days. It counts as organism-based, HCT-116. More on the design: dose 200 mg/kg, route intravenous. The note with it: in vivo, 96 h. Summed up:
as §3

A short description of data set [8]: Antiproliferative activity against mouse B16-BL6 cells by MTT assay. The format is functional, cell-based. Summed up: as §2
The next data set relates to PC-6. Nature of the data set: Antiproliferative activity against human PC6 cells by dose-response curve analysis. It counts as functional, cell-based. Summed up:
as §2

The subject of data set [9] is HCT-116. Nature of the data set: Cell cycle arrest in human HCT116 cells assessed as accumulation at G1 phase at 500 ng/mL after 16 hrs by FACS analysis. It counts as functional. The method, boiled down:
as §4

Data set [10] deals with HCT-116. Description: Antitumor activity against human HCT116 cells xenografted in nude mouse assessed as maximum inhibition of […] growth at 200 mg/kg, po qd for 4 days. The format is functional. The following applies: HCT-116, 96 h. Summed up: as §3
A short description of data set [11]: Solubility in 40% captisol. It counts as physicochemical.
Data set [12] deals with Mus musculus. Nature of the data set: Toxicity in nude mouse xenografted with human HCT116 cells assessed as maximum body weight loss at 200 mg/kg, po qd for 4 days. The format is organism-based, HCT-116. Details: dose 200 mg/kg, route oral. The following applies: in vivo, 96 h. The method, boiled down:
as §3

A further data set concerns MKN-28. Description: Antiproliferative activity against human MKN28 cells by MTT assay. The format is functional, cell-based. Summed up:
as §2

A further data set has as its system MDA-MB-231. Description: Antiproliferative activity against human MDA-MB-231 cells by MTT assay. It counts as functional, cell-based. The method, boiled down: as §2
Data set [13] deals with Mus musculus. Description: Toxicity in nude mouse xenografted with human HCT116 cells assessed as death at 200 mg/kg, po qd for 4 days. It counts as organism-based, HCT-116. Details: dose 200 mg/kg, route oral. The following applies: in vivo, 96 h. The method, boiled down: (§5)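 Mice bearing HCT116 colon solid tumours (n=5 per group) dosed as the hydrochloride salt dissolved in 40% Captisol at 200 mg/kg once daily for 4 days (qdx4), i.v. or p.o. Toxicity recorded as the number of mice dead from toxicity over the number used, with maximum body-weight loss also noted.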

Data set [14] has as its system Mus musculus. Description: Toxicity in nude mouse xenografted with human HCT116 cells assessed as death at 200 mg/kg, iv qd for 4 days. The format is organism-based, HCT-116. More on the design: dose 200 mg/kg, route intravenous. The following applies: in vivo, 96 h. The method, boiled down:
as §5

Data set [15] relates to HCT-116. Description: Antiproliferative activity against docetaxal-resistant human HCT116 cells by MTT assay. The format is functional, cell-based. Summed up:
as §2

For a further data set, the system named is P388. Nature of the data set: Antiproliferative activity against mouse P388 cells by MTT assay. It counts as functional, cell-based. Summed up:
as §2

In data set [16] the test system is HCT-116. Description: Antiproliferative activity against SN2-3-resistant human HCT116 cells by MTT assay. It counts as functional, cell-based. The method, boiled down:
as §2

Data set [17] is described as follows: Aqueous solubility in water. It counts as physicochemical.

The structures appear in SMILES notation. Values after ≈ are worked out from the molar mass of the structure shown. Active and inactive are the calls of the source. The calls are words filed in the database; no cut-off is given here.

Chain of Cyclin-dependent kinase 4 (P11802 whole entry): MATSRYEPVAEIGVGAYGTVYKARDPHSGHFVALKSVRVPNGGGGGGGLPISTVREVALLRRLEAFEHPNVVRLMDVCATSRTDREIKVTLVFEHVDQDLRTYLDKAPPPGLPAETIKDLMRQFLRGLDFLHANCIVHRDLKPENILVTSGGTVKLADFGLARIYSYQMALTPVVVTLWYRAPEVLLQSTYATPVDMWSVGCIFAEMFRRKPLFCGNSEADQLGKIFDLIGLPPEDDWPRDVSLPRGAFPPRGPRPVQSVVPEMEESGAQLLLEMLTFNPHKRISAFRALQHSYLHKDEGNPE

Usually IC50 stands for the concentration that gives 50% inhibition. Low values mean greater potency in that assay, high ones weaker potency in that assay. With `Cc1cc2c(N/N=C\c3cccs3)ncnc2s1`, the half-maximal inhibitory concentration (IC50) in [1] was 6920 nM; in [2], 6.2 µM.
Regarding `CCc1cc2c(N/N=C\C3CC3)ncnc2s1`, the IC50 was 13000 nM in data set [1] and 16.6 µM in data set [2].
By inhibition in vivo is commonly meant the drop in the measured response relative to a control, in per cent. A word on the solubility: it is the dissolved amount per volume that the medium holds. Consider `CC(C)(C)c1cc2c(N/N=C\c3ccccn3)ncnc2s1`, for which the half-inhibitory concentration (IC50) with WiDr is 0.019 µg/mL (≈ 0.061 µM); in the data set on MDA-MB-468, 0.008 µg/mL (≈ 0.0257 µM); in the data set on DLD-1, 0.037 µg/mL (≈ 0.119 µM); in data set [1] it was 2890 nM; in the data set on HCT-116 [6], 0.014 µg/mL (≈ 0.045 µM); in data set [8], 0.045 µg/mL (≈ 0.145 µM). Also, the IC50 is 0.009 µg/mL (≈ 0.0289 µM) with PC-6; 8.99 µM in data set [2]; 0.049 µg/mL (≈ 0.157 µM) with MKN-28; 0.019 µg/mL (≈ 0.061 µM) in the data set with MDA-MB-231; 0.007 µg/mL (≈ 0.0225 µM) in the data set with HCT-116 [15]; 0.006 µg/mL (≈ 0.0193 µM) with P388. In addition, the 50% inhibitory concentration (IC50) in the data set on HCT-116 [16] was 0.005 µg/mL (≈ 0.0161 µM). Moreover, the inhibition in vivo at 200 mg/kg in the data set with HCT-116 [3] was determined as 67.9%; with HCT-116 [10], 54.1%. For the same molecule, the result in the data set with HCT-116 [4] and in the data set on HCT-116 [5] was Active. Further, the Activity was 22.6% with Mus musculus [7]; 64% with HCT-116 [9]; 4.6% in the data set on Mus musculus [12]; “Non-toxic” in the data set on Mus musculus [13]; “Non-toxic” in the data set on Mus musculus [14]. Also, the solubility result in data set [11] is “Soluble”.
For the molecule `C(=N/Nc1ncnc2sc3c(c12)CCCC3)/c1cccs1`, the values for the half-inhibitory concentration (IC50) in data set [1] and in data set [2] were > 63600 nM and > 63.6 µM, respectively.
In the case of `CC(C)c1cc2c(N/N=C\c3cccs3)ncnc2s1`, in [17], the solubility is < 0.1 µg/mL. The 50% inhibitory concentration (IC50) in data set [1] was 165 nM; in data set [2], 1.16 µM.
In the case of `CC(C)c1cc2c(N/N=C\c3cccnc3)ncnc2s1`, the IC50 in [1] was 1850 nM; in the data set with PC-6, 0.889 µg/mL (≈ 2.99 µM); in [2], 2.35 µM.
Take `CC(C)(C)c1cc2c(N/N=C\c3cccnc3)ncnc2s1`: the results for the IC50 (in data set [1]; with PC-6; in [2]) were 1610 nM, 1.45 µg/mL (≈ 4.66 µM) and 1.8 µM, respectively.
As for `CC(C)c1cc2c(N/N=C\c3ccccn3)ncnc2s1`, the IC50 in data set [1] is 2960 nM; in the data set with HCT-116 [6] it was 0.01 µg/mL (≈ 0.0336 µM); in the data set on PC-6, 0.003 µg/mL (≈ 0.0101 µM); in [2] it was 10.4 µM.
Regarding `CC(C)c1cc2c(N/N=C\c3ccncc3)ncnc2s1`, the results for the IC50 (in data set [1]; in the data set with PC-6; in data set [2]) were 807 nM, > 10 µg/mL and 1.11 µM, respectively.
`CC(C)c1cc2c(N/N=C\c3ccccc3)ncnc2s1`: the IC50 is 1590 nM in data set [1], 0.651 µg/mL (≈ 2.2 µM) with PC-6 and 2.97 µM in [2].
Consider `CCc1cc2c(N/N=C\c3cccs3)ncnc2s1`, for which the concentration for half-maximal inhibition (IC50) was 1.36 µg/mL (≈ 4.72 µM) with WiDr; 0.048 µg/mL (≈ 0.166 µM) in the data set on MDA-MB-468; 1.12 µg/mL (≈ 3.88 µM) in the data set with DLD-1; 2600 nM in [1]; 1.61 µg/mL (≈ 5.58 µM) in the data set on HCT-116 [6]; 2.44 µg/mL (≈ 8.46 µM) in [8]. Further, the 50% inhibitory concentration (IC50) in the data set on PC-6 was 0.566 µg/mL (≈ 1.96 µM); in data set [2], 3.81 µM; in the data set with MKN-28 it was 2.86 µg/mL (≈ 9.92 µM); in the data set with MDA-MB-231 it was 1.87 µg/mL (≈ 6.48 µM); in the data set on HCT-116 [15], 1.21 µg/mL (≈ 4.2 µM); in the data set on P388, 1.01 µg/mL (≈ 3.5 µM). Moreover, in the data set on HCT-116 [16], the IC50 was 1.34 µg/mL (≈ 4.65 µM).
`Cc1cccc(/C=N\Nc2ncnc3sc(C(C)(C)C)cc23)n1`: the IC50 in [1] is 1600 nM; with HCT-116 [6], 0.268 µg/mL (≈ 0.823 µM); in the data set on PC-6, 0.258 µg/mL (≈ 0.793 µM); in data set [2] it was 21.2 µM.
Turning to `CNCc1cccc(/C=N\Nc2ncnc3sc(C(C)(C)C)cc23)n1`, the IC50 is 0.263 µg/mL (≈ 0.742 µM) with WiDr; 0.159 µg/mL (≈ 0.449 µM) with MDA-MB-468; 0.221 µg/mL (≈ 0.623 µM) in the data set with DLD-1; 705 nM in [1]; 0.185 µg/mL (≈ 0.522 µM) in the data set with HCT-116 [6]; 0.379 µg/mL (≈ 1.07 µM) in data set [8]. Also, the IC50 in the data set with PC-6 is 0.189 µg/mL (≈ 0.533 µM); in data set [2] it was 20 µM; with MKN-28 it was 0.686 µg/mL (≈ 1.94 µM); in the data set with MDA-MB-231, 0.279 µg/mL (≈ 0.787 µM); with HCT-116 [15] it was 0.29 µg/mL (≈ 0.818 µM); with P388, 0.131 µg/mL (≈ 0.37 µM). Besides, the half-inhibitory concentration (IC50) in the data set on HCT-116 [16] was 0.269 µg/mL (≈ 0.759 µM).
As for `CC(C)(C)c1cc2c(N/N=C\c3cccc(CN4CCOCC4)n3)ncnc2s1`, the half-inhibitory concentration (IC50) in [1] is 414 nM; in the data set on HCT-116 [6], 0.363 µg/mL (≈ 0.884 µM); with PC-6, 0.261 µg/mL (≈ 0.636 µM); in data set [2], 13.4 µM.
